Measurements of several laboratories.
Each line is one published result; the experiments were not run side by side.
Target: Protein kinase C eta type (PRKCH, Homo sapiens, UniProt P24723)

Compound | test | setting | remaining binding [%]
CN(c1nccc(-c2cnn3ncccc23)n1)C1CC1 | binding | 1 µM | 100
CN(C)c1ncnc(-c2ccc3nc(Nc4cc(CN5CCN(C(=O)CC(F)(F)F)CC5)ccn4)[nH]c3c2)c1Cl | cell-free assay, competition with immobilised ligand | 1 µM | 100
c1cncc(-c2cccc(Nc3nccc(NC4CCCCC4)n3)c2)c1 | binding, competition with immobilised ligand | 10 µM | 73
Cc1cnn2ncc(-c3ccnc(N(C)C)n3)c2c1 | binding | 1 µM | 100
CNC(=O)Nc1ccc2c(c1)CC[C@@]21OC(=O)N(CC(=O)N(Cc2ccc(F)cc2)[C@@H](C)C(F)(F)F)C1=O | cell-free assay, competition with immobilised ligand | 1 µM | 93
O=C(c1ccc(Nc2nccc(-c3cc4ccccc4s3)n2)cc1)N1CCC(N2CCCC2)CC1 | binding, competition with immobilised ligand | 1 µM | 74
C=CC(=O)N1CCC(C(=O)NCC(=O)N2CCN(c3nc(-c4cnc(N)nc4C(F)F)nc(N4CCOCC4)n3)CC2)CC1 | binding, competition with immobilised ligand | 1 µM | 100
C[C@H]1CCN(c2nccc(-c3cnn4ncccc34)n2)C1 | binding | 1 µM | 93
CN(C)CC#Cc1ccc(OCCCc2sc(N3CCc4cccc(C(=O)Nc5nc6ccccc6s5)c4C3)nc2C(=O)O)c(F)c1 | cell-free assay, competition with immobilised ligand | 1 µM | 74
O=C(c1ccc(Nc2ncc(Cl)c(-c3ccc(Cl)s3)n2)cc1)N1CCC(N2CCCC2)CC1 | binding, competition with immobilised ligand | 1 µM | 46
FC(F)(F)Oc1cccc(-c2cnc3ccc(-c4ccncc4)nn23)c1 | cell-free assay, competition with immobilised ligand | 5 µM | 91
CN(CCCC(F)(F)F)c1nccc(-c2cnn3ncccc23)n1 | binding | 1 µM | 89
CCS(=O)(=O)c1cc2cc(C[C@@](O)(CC(C)(C)c3ccc(F)cc3C(N)=O)C(F)(F)F)[nH]c2cn1 | cell-free assay, competition with immobilised ligand | 1 µM | 100
N[C@@H]1CCN(c2nccc(-c3cnn4ncccc34)n2)C1 | binding | 1 µM | 100
O=C(NCCCN1CCOCC1)c1ccc(Nc2nccc(-c3cc4ccccc4s3)n2)cc1 | binding, competition with immobilised ligand | 1 µM | 84
c1cnn2ncc(-c3ccnc(N4CCC45COC5)n3)c2c1 | binding | 1 µM | 88
O=C(Nc1c[nH]nc1C(=O)NC1CCNCC1)c1cc(F)cc(F)c1 | binding, competition with immobilised ligand | 1 µM | 73
CC(=O)Nc1c(C(C)=O)c(=O)n(C)c2nc(-c3ccc(Cl)cc3Cl)c(-c3ccc(Cl)cc3)cc12 | cell-free assay, competition with immobilised ligand | 1 µM | 100
COc1cnc(Nc2cccc(S(N)(=O)=O)c2)nc1N1CCN(c2ccccc2)CC1 | binding, competition with immobilised ligand | 1 µM | 100
CC1CCCN1c1nccc(-c2cnn3ncccc23)n1 (stereo not shown) | binding | 1 µM | 100
Nc1ncc2c(n1)-c1c([nH]c3ccc(C#CC4CC4)cc13)CCCC2 | binding, competition with immobilised ligand | 1 µM | 100
O=C(Nc1cnc(Oc2ccc(F)cc2)nc1)N1CCc2ncccc2[C@@H]1c1ccc(F)cc1 | cell-free assay, competition with immobilised ligand | 1 µM | 76
